Measurements published in ChEMBL document CHEMBL3739367, “Design and synthesis of fused tetrahydroisoquinoline-iminoimidazolines” (Eur J Med Chem, 2015).

What was measured:
[1] = Cytotoxicity against human SH-SY5Y cells after 72 hrs by MTT assay; type: cell-based
Procedure, shortened: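 SH-SY5Y neuroblastoma cells grown in DMEM with 2 mM L-glutamine, streptomycin/penicillin, 1 mM non-essential amino acids, 10% heat-inactivated FBS, 37 °C, 5% CO2. Seeded 2000 cells/well, serum-starved 24 h to synchronise, then exposed to various compound concentrations (<0.1% DMSO) for 72 h; growth read by colorimetric MTT assay; CC50 reported.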

[2] = target: Adenosine receptor A2a (Homo sapiens, UniProt P29274); test: Displacement of [3H]-[…] from human adenosine A2A receptor expressed in HEK293 cells after 1 hr by scintillation counting; type: cell-based
Chain of Adenosine receptor A2a (P29274 whole entry): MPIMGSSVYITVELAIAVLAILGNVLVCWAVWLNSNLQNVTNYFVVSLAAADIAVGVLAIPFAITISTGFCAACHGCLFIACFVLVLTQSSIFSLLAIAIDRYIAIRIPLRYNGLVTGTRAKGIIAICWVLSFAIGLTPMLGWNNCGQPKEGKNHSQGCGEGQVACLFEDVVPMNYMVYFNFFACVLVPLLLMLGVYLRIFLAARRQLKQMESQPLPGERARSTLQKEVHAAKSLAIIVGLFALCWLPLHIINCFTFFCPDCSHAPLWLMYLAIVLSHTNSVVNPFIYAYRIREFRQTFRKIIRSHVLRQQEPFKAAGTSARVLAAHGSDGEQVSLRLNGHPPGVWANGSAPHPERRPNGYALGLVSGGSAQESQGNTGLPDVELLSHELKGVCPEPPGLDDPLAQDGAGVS

| Ki [2] [µM] | Structure (SMILES) | CC50 at 72 h [1] [µM] |
| --- | --- | --- |
| 44 | O=C1[C@@H]2Cc3ccccc3CN2C(=O)N1Cc1ccccc1 | > 100 |
| > 200 | N=C1N(CCc2ccccn2)C[C@@H]2Cc3ccccc3CN12 | > 100 |
| > 200 | N=C1N(CCN2CCOCC2)C[C@@H]2Cc3ccccc3CN12 | > 100 |
| 35 | N=C1N(CCCCc2ccccc2)C[C@@H]2Cc3ccccc3CN12 | > 100 |
| > 200 | CN1C(=N)N(Cc2ccccc2)CC1Cc1ccccc1 (racemic) | > 100 |
| > 200 | COc1ccc(C[C@H]2CN(Cc3ccccc3)C(=N)N2)cc1 | > 100 |
| > 200 | N=C1N[C@@H](Cc2ccc(O)cc2)CN1Cc1ccccc1 | > 100 |
| > 200 | N=C1N[C@@H](Cc2ccc(F)cc2)CN1Cc1ccccc1 | > 100 |
| 64 | N=C1N(Cc2ccccc2)C[C@@H]2Cc3ccccc3CN12 | > 100 |

| Structure (SMILES) | Ki [2] [µM] | CC50 at 72 h [1] [µM] |
| --- | --- | --- |
| N=C1N[C@@H](Cc2ccccc2)CN1Cc1ccccc1 | > 200 | > 100 |
| N=C1N(Cc2ccccc2)C[C@@H]2CCCCN12 | > 200 | > 100 |
| C[C@H]1CN(Cc2ccccc2)C(=N)N1 | > 200 | > 100 |
| CCCCCCN1C[C@@H]2Cc3ccccc3CN2C1=N | > 200 | > 100 |
